bCat KO growth: beta-catenin-lacking colon tumor cell growth suppression. HCT116 beta-catenin knockout viability, CellTiter-Glo, 60 h; stronger effect = lower value. viability, % at 10 µM. hit rate 1.5% among 140,000;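 active means viability at or under a set limit, the compound median less 4 SD, cut at about 6% in these data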;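 further: 0% = Hyamine 1622 control at 20 µM and 100% = untreated cell control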
Autophagy mod: alters autophagy in cells; calls only at 10 µM (by protocol); hit rate 0.98% among 190,000; MEF GFP-LC3 puncta imaging; test concentration mostly 10 µM;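 active means percentage of spot-positive cells more than 3 SD above its plate mean, without a fluorescence outlier flag or 80% toxicity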;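 further: spot-positive cell cutoff set from DMSO-treated cells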
PTEN del growth: growth suppressors of cells with PTEN tumor suppressor deletion | HCT116 PTEN-null viability, CellTiter-Glo, 60 h; stronger effect = lower value | viability, % at 10 µM | hit rate 1.2% among 140,000;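 active means viability at or below a set limit, 4 SD under the median of all tested compounds, cut at about 3.7% in these data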;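 further: PTEN knockout HCT116 line with beta catenin targeted HCT116 as companion control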
Dynein transport: blocks dynein driven cargo transport along microtubules; 3617.4 mouse cells, GR-EGFP nuclear translocation imaging; test concentration mostly 20 µM; stimulated with dexamethasone, 1 µM; stronger effect = lower value; z-score, hits read low; hit rate 0.47% among 220,000;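 active means plate z-score of nuclear minus cytoplasmic receptor signal below a set negative limit, without overly bright fluorescence or cell loss, cut at about -3.5 in these data, passing the limit was not always enough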;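 further: z-score of nuclear minus cytoplasmic ring GR-EGFP intensity difference per well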
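Also added – dexamethasone, 1.0 µM final · Buffer or medium – tet-free, stripped-serum medium · Schedule – induction 48 h, compound 1 h, agonist 30 min · Detection – formaldehyde fixation, Hoechst nuclear stain, 10x automated fluorescence imaging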
L major viab: Leishmania major promastigote growth inhibition. Leishmania major promastigotes, resazurin fluorescence viability. inhibition, % at 10 µM. hit rate 9% among 200,000. AID 1063; in the data active means inhibition above about 50%;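 further: promastigotes grown with compound for 44 hours at 28 °C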
Numbers without * were called inactive; i = inactive; x = no result shown; + = active, no number. Hits are enriched below; roughly 9.2% of the tested compounds scored in any of these assays.

SMILES | bCat KO growth | Autophagy mod | PTEN del growth | Dynein transport | L major viab
Cc1cccc(CC(=O)c2c[nH]c3ccccc23)c1 | x | x | x | -0.3 | x
CCOc1ccccc1NC(=O)COC(=O)CSc1ccc(Cl)cc1 | 103 | i | 94 | -0.2 | 57*
CC(C(=O)NCc1ccccn1)c1ccc([N+](=O)[O-])cc1 (stereo not given) | x | i | x | -0.094 | -1
O=C(CN1CCN(CC(=O)Nc2ccc(OCc3ccccc3)cc2)CC1)Nc1ccc(F)cc1 | x | i | x | -0.9 | 4
CN(C)CCCN(Cc1ccccc1)C(=S)Nc1cccc(C(F)(F)F)c1 | 56 | i | 60 | -0.51 | 60*
Cc1ccc2nc(N(CCCN(C)C)C(=O)c3ccc4c(c3)CCCC4)sc2c1 | 3.4* | i | 1.0* | 2.2 | 99*
Cc1ccc(C)c(N2C(=O)CC(N3CCN(Cc4ccc5c(c4)OCO5)CC3)C2=O)c1 (stereo not given) | 93 | i | 99 | 0.097 | 87*
COc1ccccc1OCCNc1cc(N2CCCCC2)ccc1[N+](=O)[O-] | 81 | i | 79 | -0.66 | 7
Cc1cc(NC2CCCCC2)nc2ccccc12 | x | i | x | 2.8 | 84*
O=C(N1CCCCCC1)n1c(Cc2ccccc2)nc2ccccc21 | 83 | i | 80 | -0.84 | 63*
COc1ccc(N2CCN(C(=O)c3cccnc3SCc3cccc(Br)c3)CC2)cc1 | x | i | x | -0.36 | 6
COc1ccc(Cl)cc1NC(=O)NC1CCCCC1 | 83 | i | 69 | 0.026 | 100*
CN(C)CCOc1nc(-c2ccccc2)nc2c1oc1ccccc12 | 2.0* | + | 3.0* | 0.7 | 100*
COC(=O)C(C)N(C(=O)c1ccc(Cl)cc1)c1c(C)cccc1C (stereo not given) | 81 | i | 75 | -0.18 | 87*
O=C(Nc1ccc2snnc2c1)Nc1cccc2ccccc12 | 9 | i | 4 | -0.42 | 100*
Cc1nnc(SCC(=O)NC2CCCCC2)s1 | x | i | x | 2.1 | 1
CCOC(=O)C1CCN(C(=O)c2cccc(NS(=O)(=O)c3ccc(F)c(F)c3)c2)CC1 | x | i | x | -0.57 | -5
Cc1ccc2cc(CN(CCCN3CCOCC3)C(c3nnnn3Cc3ccco3)C(C)C)c(=O)[nH]c2c1C (stereo not given) | x | i | x | -1.4 | 67*
CCSc1nc(-c2cccnc2)ccc1C#N | 95 | i | 92 | -0.22 | 77*
OCCC1CN(Cc2cccc3c2OCO3)CCN1C1CCCCC1 (stereo not given) | x | i | x | -0.89 | 23
CCCCOc1ccc(CN2CCCCC2)cc1 | 94 | i | 96 | -0.33 | 93*
CC(=O)CSc1nc2ccccc2o1 | 96 | i | 101 | -0.84 | -4
CCOC(=O)NNC(=O)NCCCCCCNC(=O)NNC(=O)OCC | x | x | x | 0.66 | x
COc1ccc(C2CC(c3cccc(Cl)c3)n3nc(N)nc3N2)cc1 (stereo not given) | 83 | i | 86 | -0.092 | 62*
CCN(CC)S(=O)(=O)c1ccc(C)c(NC(=S)NNC(=O)C2CC2)c1 | 89 | i | 102 | 0.77 | 39
SMILES | bCat KO growth | Autophagy mod | PTEN del growth | Dynein transport | L major viab
CCc1ccccc1Nc1nc2ccccc2n1CC | x | i | x | -0.32 | 72*
CC1CCCC(C)N1CC(O)COc1ccc(Cl)cc1 (stereo not given) | 93 | i | 91 | 0.11 | 48
CN(Cc1ccccc1)C(=O)CN(Cc1ccccc1)S(C)(=O)=O | 84 | i | 101 | 1.1 | -3
Nc1nc(Nc2ccc(Cl)cc2)nc2ccccc12 | 17 | i | 22 | -0.099 | 93*
Fc1cccc(F)c1-n1c(CN2CCCCC2)csc1=S | x | i | x | 1.1 | 56*
Cc1ccc(-n2c(O)c(C=Nc3cc(C)on3)c3ccccc3c2=O)c(C)c1 | 43 | i | 47 | -0.44 | 12
CC(C)(C)c1ccc(C(=O)N/C(=C\c2cccs2)C(=O)NCc2ccco2)cc1 | 90 | i | 76 | 0.67 | 10
COc1cccc2c3c(c(C)nc12)CCN3c1ccccc1 | x | + | x | 1.3 | 78*
CCOC(=O)c1sc2nc(SCC#N)n(CC3CCCO3)c(=O)c2c1C (stereo not given) | 6.0* | i | 11 | 2.9 | -2
O=C(Nc1ccc(C(=O)O)cc1)/C(=C/c1cccc(Br)c1)NC(=O)c1ccco1 | x | i | x | 0.53 | -9
C=CCNCCCOc1ccc(C(C)(C)c2ccccc2)cc1 | 49 | i | 49 | -1.5 | 100*
COc1cccc(CN(CC2CCCO2)C(=O)c2cc3ccccc3oc2=O)c1 (stereo not given) | x | i | x | 0.76 | -3
CCOn1c(=O)c(-c2ccc(OC)cc2)[n+]([O-])c2ccccc21 | 101 | i | 107 | 1.7 | 7
Cc1ccc(NC(=O)NCc2ccccn2)cc1 | x | i | x | 0.18 | -5
CC(C)OC(=O)C1C2C=CC3(CN(Cc4cccs4)C(=O)C13)O2 (stereo not given) | 101 | i | 98 | -0.39 | -12
O=C(CSc1ccsc1[N+](=O)[O-])NCc1ccco1 | x | i | x | 0.58 | 4
COc1ccccc1NS(=O)(=O)c1cc(NC(=O)C(C)C)ccc1N1CCCCC1 | x | i | x | -0.32 | 30
Cc1ccc2c(c1)C(=O)C(=O)N2CC(=O)Nc1ccc(N2CCOCC2)cc1 | x | i | x | -1.4 | -2
CC(C)CCn1c(Sc2nc3ccccc3o2)nc2c1c(=O)[nH]c(=O)n2C | 5.4* | i | 3.4* | -1.6 | 95*
CCOC(=O)c1c(NC(=O)CSc2ncccn2)sc2c1CCN(Cc1ccccc1)C2 | 26 | i | 36 | -0.021 | 99*
Cc1ccc(-n2c(SCC(=O)NCCN3C(=O)CSC3=O)nnc2-c2ccccc2)cc1C | 91 | i | 90 | 0.67 | 4
Cc1ccc(Cc2cnc(NC(=O)/C(C#N)=C/c3ccc(-c4ccccc4[N+](=O)[O-])o3)s2)cc1 | 36 | + | 51 | -0.57 | 5
COC(=O)[C@@]1(Cc2ccc(OC)cc2)[C@@H]2[C@@H](CC(=O)[C@H]2CC(=O)C(=O)N(C)C)CN1C(=O)c1ccccc1 | 57 | i | 74 | -0.71 | 15
CC(C)CCC(C(=O)O)C(C)CC(=O)Nc1ccn(-c2ccccc2)n1 (stereo not given) | x | x | x | -1.1 | x
Cc1cc(C)c(C)c(S(=O)(=O)N2CCNCC2)c1C | x | + | x | -0.78 | 10
SMILES | bCat KO growth | Autophagy mod | PTEN del growth | Dynein transport | L major viab
CN(C)c1nc(N/N=C/c2ccccc2O)nc(Nc2ccc(F)cc2)n1 | x | i | x | 1.5 | 84*
CC(=C1C(=O)c2ccccc2C1=O)N1CCc2ccccc2C1 | 69 | i | 88 | -0.86 | 92*
Cc1ccc(-c2c[n+]3c(n2-c2ccccc2)CCC3)cc1 | x | x | x | -0.16 | x
CCN1CCN(CC(O)COc2ccc(Cl)cc2)CC1 (stereo not given) | 90 | i | 92 | -0.38 | 89*
COc1nnc(-c2ccc(N3CCCCC3)c(NC(=O)C3CCCCC3)c2)c2ccccc12 | 11 | i | 12 | 0.65 | 54*
CCOC(=O)c1c(NC(=O)C2=C(C)NC(=S)NC2c2ccc(CC)cc2)sc(C)c1C (stereo not given) | 63 | i | 54 | -0.55 | 85*
CCOc1ccccc1NC(=S)N(CCCN1CCOCC1)Cc1cn(C)c2ccccc12 | 83 | i | 86 | 0.36 | 65*
